Laboratory results published in ChEMBL document CHEMBL1151733, “Pirinixic acid derivatives as novel dual inhibitors of microsomal prostaglandin E2 synthase-1 and 5-lipoxygenase” (J Med Chem, 2008).
Active and inactive are the calls of the source. No cut-off for these calls is given here.

Key:
[1] = molecular target: T1, Prostaglandin G/H synthase 2 (Homo sapiens, UniProt P35354); assay: Inhibition of human recombinant COX2
T1 sequence (P35354 whole entry): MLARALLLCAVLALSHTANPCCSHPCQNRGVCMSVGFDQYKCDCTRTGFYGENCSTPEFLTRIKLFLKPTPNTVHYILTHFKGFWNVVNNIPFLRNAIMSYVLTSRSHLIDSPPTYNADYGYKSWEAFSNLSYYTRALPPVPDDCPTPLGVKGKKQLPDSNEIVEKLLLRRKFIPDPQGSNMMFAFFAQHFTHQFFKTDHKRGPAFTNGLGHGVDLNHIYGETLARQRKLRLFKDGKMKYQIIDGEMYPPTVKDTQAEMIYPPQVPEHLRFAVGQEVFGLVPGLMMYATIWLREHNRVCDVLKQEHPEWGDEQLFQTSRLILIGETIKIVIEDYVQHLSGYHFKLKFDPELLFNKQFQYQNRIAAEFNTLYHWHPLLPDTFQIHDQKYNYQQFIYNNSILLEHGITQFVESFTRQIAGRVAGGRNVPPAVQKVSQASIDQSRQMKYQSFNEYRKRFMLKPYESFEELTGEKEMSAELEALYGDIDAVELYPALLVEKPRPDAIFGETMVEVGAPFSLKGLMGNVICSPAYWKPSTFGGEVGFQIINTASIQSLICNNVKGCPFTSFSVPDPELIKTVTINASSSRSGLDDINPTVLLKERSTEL
Procedure, shortened: (§1)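 Ovine COX-1 (50 units) or human recombinant COX-2 (20 units) in 100 mM Tris pH 8 with 5 mM glutathione, 5 µM hemoglobin and 100 µM EDTA. Compound preincubation 5 min at 4 °C, then prewarming 60 s at 37 °C. AA added at 5 µM for COX-1 or 2 µM for COX-2, reacted 5 min at 37 °C. 12-HHT extracted and quantified by HPLC. Mean ± SE, n = 3.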

[2] = molecular target: T2, Prostaglandin G/H synthase 1 (Ovis aries, UniProt P05979); assay: Inhibition of ovine COX1; procedure, shortened: as §1
T2 sequence (P05979 whole entry): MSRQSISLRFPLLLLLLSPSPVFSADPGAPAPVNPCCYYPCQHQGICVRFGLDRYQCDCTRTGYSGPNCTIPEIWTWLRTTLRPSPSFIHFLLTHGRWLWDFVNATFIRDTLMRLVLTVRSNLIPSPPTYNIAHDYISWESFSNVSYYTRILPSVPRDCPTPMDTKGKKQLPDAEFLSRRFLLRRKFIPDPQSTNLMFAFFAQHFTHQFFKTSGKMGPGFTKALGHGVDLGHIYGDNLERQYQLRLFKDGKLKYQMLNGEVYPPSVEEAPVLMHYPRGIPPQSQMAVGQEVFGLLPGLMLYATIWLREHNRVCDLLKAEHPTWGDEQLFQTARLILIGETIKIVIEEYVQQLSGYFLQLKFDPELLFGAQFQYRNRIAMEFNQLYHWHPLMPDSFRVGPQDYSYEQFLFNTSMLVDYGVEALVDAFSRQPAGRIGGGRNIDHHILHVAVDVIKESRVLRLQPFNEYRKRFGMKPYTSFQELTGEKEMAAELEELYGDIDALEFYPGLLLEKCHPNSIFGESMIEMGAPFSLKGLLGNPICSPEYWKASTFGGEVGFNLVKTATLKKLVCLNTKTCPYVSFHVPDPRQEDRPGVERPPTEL

[3] = molecular target: T3, Prostaglandin E synthase (Homo sapiens) (UniProt O14684); assay: Inhibition of PGES1 in human A549 cell microsome assessed as PGE2 formation at 10 uM by cell-free assay relative to control; set-up: scale not given: the % may be the effect or the level left
T3 sequence (whole entry): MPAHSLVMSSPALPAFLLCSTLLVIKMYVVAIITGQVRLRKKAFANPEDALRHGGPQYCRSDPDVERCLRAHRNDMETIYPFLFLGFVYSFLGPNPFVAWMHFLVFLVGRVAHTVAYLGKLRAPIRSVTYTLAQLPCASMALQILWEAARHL
Procedure, shortened: (§2)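 Microsomes from A549 cells grown with IL-1β (1 ng/mL, 72 h), diluted in 0.1 M potassium phosphate pH 7.4 with 2.5 mM glutathione. Compound or DMSO added 15 min before PGH₂ (20 µM final). Reaction ran 1 min at 4 °C and was stopped with FeCl₂/citric acid. PGE₂ isolated by C18 SPE, then RP-HPLC with UV at 195 nm against 11β-PGE₂ internal standard.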

[4] = molecular target: T4, Polyunsaturated fatty acid 5-lipoxygenase (Homo sapiens) (UniProt P09917); assay: Inhibition of 5-LO in human PMNL cells at 10 uM relative to control; format: cell-based; set-up: scale not given: the % may be the effect or the level left
T4 sequence (whole entry): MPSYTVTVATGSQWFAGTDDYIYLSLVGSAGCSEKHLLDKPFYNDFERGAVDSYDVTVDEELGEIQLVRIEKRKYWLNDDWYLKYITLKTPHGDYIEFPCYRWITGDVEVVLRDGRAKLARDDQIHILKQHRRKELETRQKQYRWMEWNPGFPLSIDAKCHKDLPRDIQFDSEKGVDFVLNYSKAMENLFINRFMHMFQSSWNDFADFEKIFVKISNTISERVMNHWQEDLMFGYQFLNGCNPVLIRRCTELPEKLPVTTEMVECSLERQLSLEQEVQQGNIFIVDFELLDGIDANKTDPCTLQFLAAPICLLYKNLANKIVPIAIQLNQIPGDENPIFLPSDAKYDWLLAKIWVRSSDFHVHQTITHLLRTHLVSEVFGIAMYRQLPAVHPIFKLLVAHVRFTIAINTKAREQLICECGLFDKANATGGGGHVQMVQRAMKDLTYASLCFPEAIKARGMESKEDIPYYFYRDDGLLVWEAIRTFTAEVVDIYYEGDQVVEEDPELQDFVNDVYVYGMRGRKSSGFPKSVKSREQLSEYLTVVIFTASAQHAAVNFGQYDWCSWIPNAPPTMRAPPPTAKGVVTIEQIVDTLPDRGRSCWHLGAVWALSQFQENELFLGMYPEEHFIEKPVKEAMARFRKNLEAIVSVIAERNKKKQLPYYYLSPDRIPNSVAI
Procedure, shortened: (§3)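 Freshly isolated human PMNL from leukocyte concentrates of healthy donors, 5 × 10⁶ cells/mL in PBS pH 7.4 with 1 mg/mL glucose and 1 mM CaCl₂. Preincubated with compound 15 min at RT, then stimulated with 2.5 µM A23187 plus 20 µM AA for 10 min at 37 °C. Stopped with methanol; LTB₄, its all-trans isomers and 5-H(P)ETE quantified by HPLC with PGB₁ internal standard.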

[5] = molecular target: T5, Prostaglandin G/H synthase 1 (Ovis aries) (UniProt P05979); assay: Inhibition of ovine COX1 assessed as remaining activity at 10 uM relative to control; procedure, shortened: as §1
T5 sequence (whole entry): T2 sequence (P05979 whole entry)

[6] = molecular target: T6, Prostaglandin G/H synthase 2 (Homo sapiens) (UniProt P35354); assay: Inhibition of human recombinant COX2 assessed as remaining activity at 10 uM relative to control; procedure, shortened: as §1
T6 sequence (whole entry): T1 sequence (P35354 whole entry)

[7] = molecular target: T7, Polyunsaturated fatty acid 5-lipoxygenase (Homo sapiens, UniProt P09917); assay: Inhibition of 5-LO in PMNL cells; format: cell-based; procedure, shortened: as §3
T7 sequence (P09917 whole entry): T4 sequence (whole entry)

[8] = molecular target: T7, Polyunsaturated fatty acid 5-lipoxygenase; assay: Inhibition of human recombinant 5-LO expressed in Escherichia coli by cell-free assay
Procedure, shortened: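 Human 5-LO expressed in E. coli MV1190 (pT3-5LO) at 27 °C, partially purified from the 100000g lysate supernatant. Held in PBS pH 7.4 with 1 mM EDTA and 1 mM ATP with compound for 10 min at 4 °C, warmed 30 s at 37 °C, then started with 2 mM CaCl₂ plus 20 µM AA. After 10 min at 37 °C, stopped with cold methanol; products measured by HPLC.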

[9] = molecular target: T8, Prostaglandin E synthase (Homo sapiens, UniProt O14684); assay: Inhibition of PGES1 in human A549 cell microsome assessed as PGE2 formation by cell-free assay; procedure, shortened: as §2
T8 sequence (O14684 whole entry): T3 sequence (whole entry)

SMILES | IC50 [1] | IC50 [2] | Activity [3] | Activity [4] | Activity [5] | Activity [6] | IC50 [7] | IC50 [8] | IC50 [9]
CCCCC(Sc1nc(OCCc2ccccc2)cc(OCCc2ccccc2)n1)C(=O)O (configuration not stated) | > 10 µM | > 10 µM | 43.1% | 2.7% | – | – | – | – | –
CCCCCCC(Sc1nc(Cl)cc(Nc2cc(OCC(F)(F)F)cc(OCC(F)(F)F)c2)n1)C(=O)O (configuration not stated) | – | – | – | 8% | 40% | 70.4% | 1.5 µM | 3 µM | –
Cc1cccc(Nc2cc(Cl)nc(SC(C(=O)O)c3ccccc3)n2)c1C (configuration not stated) | > 10 µM | > 10 µM | 74.6% | – | – | – | – | – | –
CCCCCCC(Sc1nc(Cl)cc(Oc2ccc3ncccc3c2)n1)C(=O)O (configuration not stated) | > 10 µM | > 10 µM | 67.4% | – | – | – | – | – | –
CCCCCC[C@@H](Sc1nc(Cl)cc(Nc2ccc(-c3ccc(C#N)cc3)cc2)n1)C(=O)O | > 10 µM | > 10 µM | 36.8% | 2.8% | – | – | – | 0.8 µM | –
CC(=O)N(O)C/C=C/c1cccc(Oc2ccccc2)c1 | > 10 µM | > 10 µM | inactive | – | – | – | – | – | –
CCCCCCC(Sc1nc(Cl)cc(Nc2ccc(-c3ccc(C#N)cc3)cc2)n1)C(=O)O (configuration not stated) | > 10 µM | > 10 µM | 26.1% | 2.7% | 66% | 61.2% | 0.4 µM | 1.5 µM | –
CCCCCCC(Sc1nc(Cl)cc(NCc2ccc(-c3ccccc3)cc2)n1)C(=O)O (configuration not stated) | > 10 µM | > 10 µM | 21.8% | 3% | 67.3% | 61.3% | 1 µM | 2 µM | –
CCCCC(Sc1nc(OCCc2ccccc2)cc(OCCc2ccccc2)n1)C(=O)OCC (configuration not stated) | > 10 µM | > 10 µM | inactive | 80.1% | – | – | – | – | –
CCCCCC[C@H](Sc1nc(Cl)cc(Nc2ccc(-c3ccc(C#N)cc3)cc2)n1)C(=O)O | > 10 µM | > 10 µM | 23% | 2.8% | – | – | – | 1.5 µM | –
Cc1cccc(Nc2cc(Cl)nc(SC(C(=O)O)c3cccc4ccccc34)n2)c1C (configuration not stated) | – | – | – | 16.8% | 42.2% | 32.5% | 5 µM | – | –
O=C(O)CSc1nc(OCCc2ccccc2)cc(OCCc2ccccc2)n1 | > 10 µM | > 10 µM | 66.4% | 40.6% | – | – | – | – | –

Second part, the compound after the results:

IC50 [1] | IC50 [2] | Activity [3] | Activity [4] | Activity [5] | Activity [6] | IC50 [7] | IC50 [8] | IC50 [9] | SMILES
> 10 µM | > 10 µM | inactive | – | – | – | – | – | – | CCCCCCC(Sc1nc(Cl)cc(Nc2cccc(C)c2C)n1)C(=O)OCC (configuration not stated)
> 10 µM | > 10 µM | inactive | 80.2% | – | – | – | – | – | CCCCCCC(Sc1nc(Cl)cc(NCc2ccc(-c3ccccc3)cc2)n1)C(=O)OCC (configuration not stated)
> 10 µM | > 10 µM | 29.8% | 7% | – | – | – | – | – | CCCCCCCCC(Sc1nc(Cl)cc(Nc2cccc(C)c2C)n1)C(=O)O (configuration not stated)
> 10 µM | > 10 µM | 59% | – | – | – | – | – | – | CCCCCCC(Sc1nc(Cl)cc(Nc2ccc3ncccc3c2)n1)C(=O)O (configuration not stated)
> 10 µM | > 10 µM | 39.1% | – | 69.5% | 61.7% | – | – | 5.6 µM | CCCCCCC(Sc1nc(Cl)cc(Nc2ccc3ncccc3c2)n1)C(=O)OCC (configuration not stated)
> 10 µM | > 10 µM | inactive | – | – | – | – | – | – | Cc1cccc(Nc2cc(Cl)nc(SC(C)C(=O)O)n2)c1C (configuration not stated)
> 10 µM | > 10 µM | 80.7% | 37.1% | – | – | – | – | – | CCCCCCC(Sc1nc(Cl)cc(NCCOc2ccccc2)n1)C(=O)OCC (configuration not stated)
> 10 µM | > 10 µM | inactive | – | – | – | – | – | – | CCCCC(Sc1nc(Cl)cc(Nc2cccc(C)c2C)n1)C(=O)O (configuration not stated)
> 10 µM | > 10 µM | 31.9% | – | 75.2% | 62% | – | 6.5 µM | – | CCCCCCC(Sc1nc(Cl)cc(Nc2cccc(C)c2C)n1)C(=O)O (configuration not stated)
> 10 µM | > 10 µM | inactive | – | – | – | – | – | – | Cc1cccc(Nc2cc(Cl)nc(SCC(=O)O)n2)c1C [PIRINIXIC ACID]
> 10 µM | > 10 µM | 21.7% | 4.1% | 52.3% | 57.1% | 0.7 µM | 1.5 µM | 1.6 µM | CCCCCCC(Sc1nc(Cl)cc(Nc2ccc(-c3ccccc3)cc2)n1)C(=O)O (configuration not stated)
> 10 µM | > 10 µM | 83.8% | – | – | – | – | – | – | Cc1cccc(Nc2cc(Cl)nc(SC(C)(C)C(=O)O)n2)c1C
> 10 µM | > 10 µM | 24.9% | 3.1% | 71.2% | 53.7% | 0.5 µM | 2 µM | 2.1 µM | CCCCCCC(Sc1nc(Cl)cc(Nc2cc(C)c(-c3ccccc3)cc2OC)n1)C(=O)O (configuration not stated)
> 10 µM | > 10 µM | 85.7% | – | – | – | – | – | – | CCCCCCC(Sc1nc(Cl)cc(NCc2ccc3ncccc3c2)n1)C(=O)O (configuration not stated)
> 10 µM | > 10 µM | 70% | 16.1% | – | – | – | – | – | CCCCCCC(Sc1nc(Cl)cc(NCCc2ccccc2)n1)C(=O)O (configuration not stated)
> 10 µM | > 10 µM | 79.9% | 28% | – | – | – | – | – | CCCCCCC(Sc1nc(Cl)cc(NCCOc2ccccc2)n1)C(=O)O (configuration not stated)
